# Residue numbers refer to the chain shown, from its start.
# What was measured:
# GK-W167 (W99R/W257F) = molecular target: T1, GK-W167 (W99R/W257F) (Homo sapiens, UniProt P35557, W257F/W99R); assay: D-glucose binding by tryptophan fluorescence titration; conditions: W-167, no GKA
# T1 sequence (P35557 1-465 W99R/W257F): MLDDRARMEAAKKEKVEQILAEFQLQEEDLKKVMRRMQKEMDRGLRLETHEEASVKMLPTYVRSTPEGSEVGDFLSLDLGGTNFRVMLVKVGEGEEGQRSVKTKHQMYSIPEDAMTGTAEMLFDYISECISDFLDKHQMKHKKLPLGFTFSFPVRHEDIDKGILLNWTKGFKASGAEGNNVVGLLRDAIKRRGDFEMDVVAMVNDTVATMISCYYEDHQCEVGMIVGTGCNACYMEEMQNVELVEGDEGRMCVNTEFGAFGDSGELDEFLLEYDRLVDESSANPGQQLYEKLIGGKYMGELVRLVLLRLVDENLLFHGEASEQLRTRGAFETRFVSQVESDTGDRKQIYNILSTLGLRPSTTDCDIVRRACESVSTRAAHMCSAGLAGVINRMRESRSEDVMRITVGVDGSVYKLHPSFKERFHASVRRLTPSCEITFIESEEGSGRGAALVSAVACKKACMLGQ
# GK-WT [1] = molecular target: T2, GK-WT (Homo sapiens, UniProt P35557); assay: NADP+-coupled spectrophotometric kinetic assay; assay type: biochemical; conditions: GK-WT, no GKA
# T2 sequence (P35557 1-465): T1 sequence (P35557 1-465 W99R/W257F) with R99W, F257W
# GK-W99 (W167F/W257F) [2] = molecular target: T3, GK-W99 (W167F/W257F) (Homo sapiens, UniProt P35557, W167F/W257F); assay: NADP+-coupled spectrophotometric kinetic assay; assay type: biochemical; conditions: W-99, no GKA
# T3 sequence (P35557 1-465 W167F/W257F): T1 sequence (P35557 1-465 W99R/W257F) with R99W, W167F
# Summary of the method: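 Recombinant human β-cell glucokinase single-Trp variant, expressed in E. coli as a GST fusion and sequence-verified. Catalytic parameters came from an NADP+-coupled spectrophotometric assay run with or without 30% glycerol. Hill coefficient and glucose S0.5 were obtained by fitting v/Vmax = [glucose]^H/(K′+[glucose]^H), with […].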
# GK-W99 (W167F/W257F) [3] = molecular target: T3, GK-W99 (W167F/W257F); assay: DSC thermal denaturation; conditions: W-99 in buffer, 300 mM D-glucose
# Summary of the method: (§1)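 Samples were degassed and scanned by DSC at 0.25 degree/min against a reference holding everything except protein. Tm and calorimetric ΔH were taken by integrating the Cp-vs-temperature thermogram; Cpm is the apparent heat capacity at the maximum.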
# GK- W257 (W99R/W167F) = molecular target: T4, GK- W257 (W99R/W167F) (Homo sapiens, UniProt P35557, W167F/W99R); assay: DSC thermal denaturation; conditions: W-257 in buffer, 300 mM D-glucose
# T4 sequence (P35557 1-465 W99R/W167F): T1 sequence (P35557 1-465 W99R/W257F) with W167F, F257W
# Summary of the method: as §1
# GK-WT [4] = molecular target: T2, GK-WT; assay: Urea unfolding/refolding of GK by tryptophan fluorescence; conditions: 20°C, pH 7.3
# Summary of the method: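 GK-WT unfolding was followed by urea titration in 20 mM PO4, 50 mM KCl, 1 mM EDTA, 1 mM DTT, pH 7.3, 20 °C, ± 20% glycerol, ± 300 mM glucose. I320/I360 was read at 295 nm excitation, and ΔGu(H2O) came from a two-state fit. Reversibility was tested after 30 min in 4 or 8 M urea, then dialysis, by restoration of the spectrum and glucose response.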
compound,measurement,setting,value
OC[C@H]1OC(O)[C@H](O)[C@@H](O)[C@@H]1O (stereo partly drawn) [D-glucose],Kd,GK-W167 (W99R/W257F); 20% glycerol,90 µM
same,Kd,GK-W167 (W99R/W257F); no glycerol,380 µM
same,Glucose S0.5,GK-WT [1]; 30% glycerol,3.15 mM
same,nH (Hill coefficient towards glucose),GK-WT [1]; 30% glycerol,1.78
same,Glucose S0.5,GK-WT [1]; no glycerol,6.26 mM
same,nH (Hill coefficient towards glucose),GK-WT [1]; no glycerol,1.69
same,Glucose S0.5,GK-W99 (W167F/W257F) [2]; 30% glycerol,6.53 mM
same,kcat,GK-W99 (W167F/W257F) [2]; 30% glycerol,6.10 s⁻¹
same,kcat/S0.5,GK-W99 (W167F/W257F) [2]; 30% glycerol,930 M⁻¹ s⁻¹
same,nH (Hill coefficient towards glucose),GK-W99 (W167F/W257F) [2]; 30% glycerol,1.52
same,Glucose S0.5,GK-W99 (W167F/W257F) [2]; no glycerol,21.0 mM
same,kcat,GK-W99 (W167F/W257F) [2]; no glycerol,8.47 s⁻¹
same,kcat/S0.5,GK-W99 (W167F/W257F) [2]; no glycerol,400 M⁻¹ s⁻¹
same,nH (Hill coefficient towards glucose),GK-W99 (W167F/W257F) [2]; no glycerol,1.24
same,Cp^m,GK-W99 (W167F/W257F) [3],100.8 kJ/mol/°C
same,ΔH thermal denaturation,GK-W99 (W167F/W257F) [3],102 kcal/mol
same,Tm,GK-W99 (W167F/W257F) [3]; DSC,49.6 °C
same,Cp^m,GK- W257 (W99R/W167F),122.6 kJ/mol/°C
same,ΔH thermal denaturation,GK- W257 (W99R/W167F),158 kcal/mol
same,Tm,GK- W257 (W99R/W167F); DSC,51.2 °C
same,ΔGu(H2O) of urea denaturation,GK-WT [4]; GK-WT in 20% glycerol with 300 mM D-glucose,2.87 kcal/mol
same,ΔGu(H2O) of urea denaturation,GK-WT [4]; GK-WT in buffer with 300mM D-glucose,2.48 kcal/mol

# — publication PMC4180501 (Biochimica et biophysica acta, 2012)
